The RNAGym collection of RNA variant scans (doi:10.1126/science.aae0568)
This sample holds only a part of the variants without activity.

B1: tRNA (parent)
chain: GUUCCGUUGGCGUAAUGGUAACGCGUCUCCCUCCUAAGGAGAAGACUGCGGGUUCGAGUCCCGUACGGAACG

Variants of: B1
Assay: yeast fitness relative to wild type (ratio to wild type); higher = fitter; tRNA-Arg(CCU), competitive growth, 37 C, YPD
Summary of the method: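 Changes in genotype frequencies gave Darwinian fitness relative to wild type. Frequencies were read by 100-nucleotide paired-end sequencing of gene amplicons before and after pooled Saccharomyces cerevisiae strains, carrying tRNA-Arg(CCU) gene variants at the native locus, were competed in YPD at 37°C for 24 hours in six replicates. A genotype was kept only with ≥ 100 starting reads, and estimates < 0.5 were set to 0.5.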

| Variant | yeast fitness |
| --- | --- |
| GUUCCGUUGGCGUAAUGGUAACGCGUAUCCCUCCUAAGGAGAAGACUGCGGGGUCGAGUCCCGUACGGAACG | 0.651 |
| GUUCCGUUGGCGUAAUGGUAACGCGUGUCCCUCCUAAGGAGCAGACUGCGGGUUCGAGUCCCGUACGGAUCG | ≤ 0.5 |
| GUUCCGUUGGCGUAAUGGUAACGCGUAUCCCUCCUAAGGAGAAGACAGCGGGUUCCAGUCCCGUACGGCACG | 0.894 |
| GUUCCGUUGGCGUAAUGGUAACGCGUGUCCCUCCUACGGGGAAGAUUGCGGGUUCGAGUCCCGUACGGAACG | 0.578 |
| GUUCCGUUGGCGUAAUGGUAACGCGUAUCCCUCCUAAGGAGAAGACUGCGGGUUCGAGCCCAGUACGGAACG | ≤ 0.5 |
| GUUCCGUUGGCGUAAUGGUAACGCGUAUCCCUCCUAAGGAGAAGACAGCGGGUUCCAGUCCCGUACGGAACG | 0.694 |
| GUUCCGUUGGCGUAAUGGUAACGCGUGUCCCUCCUGAGGAGAAGACUGCGGGUUCGAGUCCCGUACGGUACG | 0.641 |
| GUUCCGUUGGCGUAAUGGUAACGCGUGUCCCUCCUAUGGAGAGGACUGCGGGUUCGAGUCCCGUACGGAACG | ≤ 0.5 |
| GUUCCGUUGGCGUAAUGGUAACGCGUAUCCCUCCUAAGGAGAAGACGGCGGGUUCGAGUCCCGUACGGCACG | ≤ 0.5 |
| GUUCCGUUGGCGUAAUGGUAACGCGUAUCCCGCCUAAGGAGAAGACUGCGGGUUCGAGUCCUGUACGGACCG | 0.547 |
| GUUCCGUUGGCGUAAUGGUAACGCGUAUCCCUCCUAAGGAGAAGACUGCGGGUUCGAGUCCCGCACGGAACG | 0.943 |
| GUUCCGUUGGCGUAAUGGUAACGCGUGUCCCUCCUGAGGAGAAGACUGCGGGUUCGAGUCCCGUAGGGAACG | 0.548 |
| GUUCCGUUGGCGUAAUGGUAACGCGUAUCCCUCCUAAGGAGAAGACUGCGGGUUCGAGUCCCGAACGCAACG | ≤ 0.5 |
| GUUCCGUUGGCGUAAUGGUAACGCGUAUCCCUCCUAAGGAGAAGACCGCGGGUUCGAGUCCCGUACGGAACG | 0.975 |
| GUUCCGUUGGCGUAAUGGUAACGCGUGUCCCUCCUAAGGUGAAGACUGCGGGUUCGUGUCCCGUAAGGAACG | ≤ 0.5 |
| GUUCCGUUGGCGUAAUGGUAACGCGUACCCCUCCUAAGGAGAAGACUGCGGGUUCGAGUCCCGUACGGAACG | 0.775 |
| GUUCCGUUGGCGUAAUGGUAACGCGUGUCCCUCCUGAGGAGAAGACUGCGGGUUCGAGUCACGUUCGGAACG | ≤ 0.5 |
| GUUCCGUUGGCGUAAUGGUAACGCGUAUCCCGCCUAAGGAGAAGACUGCGGGUUCGAGUCCCGUACGGAACG | 0.595 |
| GUUCCGUUGGCGUAAUGGUAACGCGUGUCCCUCCUUAGGAGAAGAUUGCGGGUUCGAGUCCCGUACAGAACG | 0.54 |
| GUUCCGUUGGCGUAAUGGUAACGCGUAGCCCUCCUAAGGAGAAGACUGCGGGUUCGAGUCCCGCACGGAACG | ≤ 0.5 |
| GUUCCGUUGGCGUAAUGGUAACGCGUGUCCCUCCUAGGGAGAAGACUGCGGUUUCGAGUCUCGUACAGAACG | ≤ 0.5 |
| GUUCCGUUGGCGUAAUGGUAACGCGUAUCCCUCCUAAGGAGAAGACUGCGGGAUCGACUCCCGUACGGACCG | 0.57 |
| GUUCCGUUGGCGUAAUGGUAACGCGUGUCCCUCCUAGAGAGAAGACUGCGGGUUCGAGUCCCGUACGGAACG | ≤ 0.5 |
| GUUCCGUUGGCGUAAUGGUAACGCGUAUCCCUCCUAAGGAGAAGACUGCGGGUCCGAGUCCCGUACGGAACG | 0.991 |
| GUUCCGUUGGCGUAAUGGUAACGCGUAUCCCUCCUAAGGAGAAGACUGCGGGUACGAGUCCCGUACGGAACG | 0.727 |

| Variant | yeast fitness |
| --- | --- |
| GUUCCGUUGGCGUAAUGGUAACGCGUGUCCCUCCUAGGGAGAAGACUGCGGGAUCGAGUCCCGUACGGAACG | 0.632 |
| GUUCCGUUGGCGUAAUGGUAACGCGUGUCCCUCCUUAGGAGAAGACUGCGGGUUCGAGUCCCGUACGGCACG | ≤ 0.5 |
| GUUCCGUUGGCGUAAUGGUAACGCGUAUCCCUCCUAAGGAGAAGACUGCGGGUACGAGUCCCGUUUGGAACG | ≤ 0.5 |
| GUUCCGUUGGCGUAAUGGUAACGCGUGUCCCUCCUAGGAAGAAGACUGCGGGUUCGAGUCGCGUACGGAACG | 0.821 |
| GUUCCGUUGGCGUAAUGGUAACGCGUGUCCCUCCUGAGGAGAAGACUGCGGGUUCGAGUCCCGUACGGAACG | 0.542 |
| GUUCCGUUGGCGUAAUGGUAACGCGUGUCCCUCCUUAGGAGAAGACUGCGGGUUCGAGUCCCGUACGGAACG | 0.666 |
| GUUCCGUUGGCGUAAUGGUAACGCGUGUCCCUCCUUAGGAGAAGUCUGCGGGUUCGAGUCCCGUACGGCACG | 0.577 |
| GUUCCGUUGGCGUAAUGGUAACGCGUGUCCCUCCUUAGCAGAAGACUGCGGGUUCGAGUCCCGUACGGCACG | 0.548 |
| GUUCCGUUGGCGUAAUGGUAACGCGUGUCCCUCCUAAGGUGAAGACUGCGGGUUUGAGUCCCGUACGGAACG | ≤ 0.5 |
| GUUCCGUUGGCGUAAUGGUAACGCGUAUCCCUCCUAAGGAGAAGACCGCGGGUUCGAGUCCCGCACGGACCG | 0.535 |
| GUUCCGUUGGCGUAAUGGUAACGCGUGUCCCUCCUAAGGAGACGAUUGCGGGUUCGAAUCCCGUACGGAACG | 1.02 |
| GUUCCGUUGGCGUAAUGGUAACGCGUGUCCCUCCUAGGGAGAAGACUGCGGGUUCGAGUCCCGUACGGACCG | 0.533 |
| GUUCCGUUGGCGUAAUGGUAACGCGUAACGCUCCUAAGGAGAAGACUGCGGGUUCGAGUCCCGUACAGAACG | 0.587 |
| GUUCCGUUGGCGUAAUGGUAACGCGUAACCCUCCUAAGGAGAAGACUGCGGGUUCGAGUCCCGUACGGAUCG | ≤ 0.5 |
| GUUCCGUUGGCGUAAUGGUAACGCGUAUCCCUCCUAAGGAGAAGACUGCGGGUUCGAGACCCGUACGGAACG | 0.876 |
| GUUCCGUUGGCGUAAUGGUAACGCGUGUCCCUCCUACGAAGAAGCCUGCGGGUUCGAGUCCCGUACGGAACG | 0.646 |
| GUUCCGUUGGCGUAAUGGUAACGCGUAUCCCUCCUAAGGAGAAGACUGCGGGUUCGAGUCCCCUACGCAACG | 0.524 |
| GUUCCGUUGGCGUAAUGGUAACGCGUGUCCCUCCUAGGGAGAAGACUGCGGGUUCGAGUCCCCCACGGAACG | ≤ 0.5 |
| GUUCCGUUGGCGUAAUGGUAACGCGUGUCCCUCCUGAGGAGAAGACUGCGGGUUCGAGUCCCCUAUGGAACG | ≤ 0.5 |
| GUUCCGUUGGCGUAAUGGUAACGCGUGUCCCUCCUAAGGAGUUGACUGCGGGUUCGAGUCCCGUACGGAACG | 0.594 |
| GUUCCGUUGGCGUAAUGGUAACGCGUAUCCCUCCUAAGGAGAAGACUGCGGGUUCGAGUCCCGUACGUAACG | 0.805 |
| GUUCCGUUGGCGUAAUGGUAACGCGUAUCCCUCCUAAGGAGAAGACUGCGGGUUCGAGUCCCGUACGAAACG | 0.787 |
| GUUCCGUUGGCGUAAUGGUAACGCGUGUCCCUCCUAAGGAGGAGACUGCGGGUUCGAGUCCCGUACGGUACG | ≤ 0.5 |
| GUUCCGUUGGCGUAAUGGUAACGCGUGUCCCUCCUGAGGAGAAGACUGCGGGUUCGAGUCCCGUACGGAUCG | ≤ 0.5 |
| GUUCCGUUGGCGUAAUGGUAACGCGUGUCCCUCCUAAGGAGGAGACUGCGGGUUCGAGUCCCGCACGGAACG | ≤ 0.5 |

| Variant | yeast fitness |
| --- | --- |
| GUUCCGUUGGCGUAAUGGUAACGCGUGUCCCUCCUGAGGGGAAGACUGCGGGUUCGAGUCCCGUACGGCACG | ≤ 0.5 |
| GUUCCGUUGGCGUAAUGGUAACGCGUGUCCCUCCUGAGGGGAAGACUGCGGGUUCGAGUCCCGUACGGUACG | ≤ 0.5 |
| GUUCCGUUGGCGUAAUGGUAACGCGUAUCCCUCCCAAGGAGAAGACUGCGGGUUCGCGUCCCGUACGGAACG | 0.619 |
| GUUCCGUUGGCGUAAUGGUAACGCGUGUCCCUCCUAAGGAGUAGACUGCGGAUUCGAGUCCCGUACGGAACG | ≤ 0.5 |
| GUUCCGUUGGCGUAAUGGUAACGCGUGUCCCUCCUAAGGAGCAGACUGCGGGUUCGAGUCCCGUACGGAACG | 0.586 |
| GUUCCGUUGGCGUAAUGGUAACGCGUGUCCCUCCUAAGGAGGAGACUGCGGGUUCGAGUCCCGUACGGAACG | 0.607 |
| GUUCCGUUGGCGUAAUGGUAACGCGUGUCCCUCCUAAGGAGCAGACUGCGGGUUAGAGUCCCGUACGGAACG | 0.682 |
| GUUCCGUUGGCGUAAUGGUAACGCGUAUCCCUCCCAAGGAGUAGACUGCGGGUUAGAGUCCCGUACGGAACG | ≤ 0.5 |
| GUUCCGUUGGCGUAAUGGUAACGCGUAUCCCUCCCAAGGAGUAGACUGCGGGUUCGAGUCCCGUACGGGACG | ≤ 0.5 |
| GUUCCGUUGGCGUAAUGGUAACGCGUGUCCCUCCUAAGGAGACGAUUGCGGGUUCGAGUUCCGUACGGAACG | 0.748 |
| GUUCCGUUGGCGUAAUGGUAACGCGUGUCCCUCCUAAGGAGCAGACUGCGGGUUCGAGUCCGGUACGGAACG | 0.561 |
| GUUCCGUUGGCGUAAUGGUAACGCGUGUCCCUCCUAAGGAGACGACUGCGGGUUCGAGUCCUGUACGGAACG | 0.599 |
| GUUCCGUUGGCGUAAUGGUAACGCGUGUCCCUCCUAUGGAGAAGACUGGGGGUUCGAGUCCCGCACGGCACG | ≤ 0.5 |
| GUUCCGUUGGCGUAAUGGUAACGCGUGUCCCUCCUACGGAGAAGACUGCGGCUUCGAGUCCCGUACGGAACG | ≤ 0.5 |
| GUUCCGUUGGCGUAAUGGUAACGCGUGUCCCUCCUAAGGUGAAGACUGCGGGUUCGAGUCCCGUACGGACCG | ≤ 0.5 |
| GUUCCGUUGGCGUAAUGGUAACGCGUGUCCCUCCUAAGGAGCAGACUGCGGGUUCGAGUCCCGUCCGGAACG | ≤ 0.5 |
| GUUCCGUUGGCGUAAUGGUAACGCGUGUCCCUCCUAAGGAGACGACUGCGGGUUCGAGUCCCGUACGGAACG | 0.611 |
| GUUCCGUUGGCGUAAUGGUAACGCGUGUCCCUCCUACGGAGAAGACUGCGGGUUCGAGUCCCGUACGGAACG | 0.911 |
| GUUCCGUUGGCGUAAUGGUAACGCGUGUCCCUCCUCAGGAGUAGACUGCGGGUUCGAGUCCCGUAUGGAACG | ≤ 0.5 |
| GUUCCGUUGGCGUAAUGGUAACGCGUGUCCCUCCUUAGCAGAAGACUGCGGGUUCGAGUCCCGUACGCAACG | 0.533 |
| GUUCCGUUGGCGUAAUGGUAACGCGUGUCCCUCCUAGGGAGAAGACUGCGGGUUCGCGUCCCGUACGCCACG | ≤ 0.5 |
| GUUCCGUUGGCGUAAUGGUAACGCGUAUCCCUCCUAAGGAGAAGACUGCGGGUUCGAGUCCCGAACGGCACG | 0.703 |
| GUUCCGUUGGCGUAAUGGUAACGCGUGUCCCUCCUAAGGAGUAGACUGUGGGUUCGAGUCCCGUACGGAACG | 0.58 |
| GUUCCGUUGGCGUAAUGGUAACGCGUGUCCCUCCUAAGGAGCAGACUGCCGGUUCAAGUCCCGUAGGGAACG | ≤ 0.5 |
| GUUCCGUUGGCGUAAUGGUAACGCGUGUCCCUCCUAAGGGGAAGACUGCGAGUUCGAGUCCCGUACGGAACG | 0.541 |
